Tests used:
Cathepsin K [1] = molecular target: T1, Cathepsin K (Homo sapiens, UniProt P43235); experiment: Inhibition of Human cathepsin K
T1 sequence (P43235 whole entry): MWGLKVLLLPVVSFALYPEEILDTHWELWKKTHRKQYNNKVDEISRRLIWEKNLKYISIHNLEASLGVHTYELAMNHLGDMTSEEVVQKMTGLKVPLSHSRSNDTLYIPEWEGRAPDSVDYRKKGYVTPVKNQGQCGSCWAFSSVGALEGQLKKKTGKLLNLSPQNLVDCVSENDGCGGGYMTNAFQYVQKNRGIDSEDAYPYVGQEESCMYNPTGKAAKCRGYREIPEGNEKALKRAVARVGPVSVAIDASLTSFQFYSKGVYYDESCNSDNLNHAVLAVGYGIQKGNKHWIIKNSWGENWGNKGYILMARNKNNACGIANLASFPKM

[2] = plasma clearance in male Sprague-Dawley rat; type: ADME, organism-based
Procedure, shortened: (§1)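 Crossover in rats over 2 study days, 2 days apart: 30-min IV infusion on day 1, oral bolus gavage in the same animals on day 2. Blood taken from lateral tail vein, plasma by centrifugation, drug quantified by LC/MS/MS (LLOQ 5–10 ng/mL). PK parameters from plasma concentration–time data by standard analysis.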

[3] = half life period in male Sprague-Dawley rat; type: ADME, organism-based; conditions: in vivo; procedure, shortened: as §1
[4] = volume distribution in male Sprague-Dawley rat; type: ADME, organism-based; conditions: in vivo, read-out: Vdss; procedure, shortened: as §1
[5] = Bioavailability in rat (Sprague-Dawley) (male); type: ADME, organism-based; conditions: in vivo; procedure, shortened: as §1
Cathepsin B = Cathepsin B (Homo sapiens, UniProt P07858); experiment: Inhibitory activity against Human cathepsin B
Procathepsin L = Procathepsin L (Homo sapiens, UniProt P07711); experiment: Inhibitory activity against Human cathepsin L
Cathepsin S = Cathepsin S (Homo sapiens, UniProt P25774); experiment: Inhibitory activity against Human cathepsin S
[6] = Volume of distribution in male Sprague-Dawley rat; type: ADME, organism-based; conditions: in vivo, read-out: Vdss; procedure, shortened: as §1
Cathepsin K [7] = molecular target: T2, Cathepsin K (Rattus norvegicus, UniProt O35186); experiment: Inhibitory activity against Rat cathepsin K
T2 sequence (O35186 whole entry): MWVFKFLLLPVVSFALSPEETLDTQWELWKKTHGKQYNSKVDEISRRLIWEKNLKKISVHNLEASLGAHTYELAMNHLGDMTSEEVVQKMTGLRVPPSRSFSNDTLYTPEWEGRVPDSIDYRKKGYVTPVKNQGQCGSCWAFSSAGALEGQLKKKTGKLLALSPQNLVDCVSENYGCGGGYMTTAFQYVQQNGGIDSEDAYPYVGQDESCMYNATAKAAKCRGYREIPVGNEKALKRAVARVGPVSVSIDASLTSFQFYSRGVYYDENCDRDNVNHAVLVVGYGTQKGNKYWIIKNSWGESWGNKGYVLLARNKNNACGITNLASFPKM

Cathepsin K [8] = molecular target: T1, Cathepsin K; experiment: In vitro IC50 value was measured using in situ cytochem assay.

Chain of Cathepsin S (P25774 whole entry): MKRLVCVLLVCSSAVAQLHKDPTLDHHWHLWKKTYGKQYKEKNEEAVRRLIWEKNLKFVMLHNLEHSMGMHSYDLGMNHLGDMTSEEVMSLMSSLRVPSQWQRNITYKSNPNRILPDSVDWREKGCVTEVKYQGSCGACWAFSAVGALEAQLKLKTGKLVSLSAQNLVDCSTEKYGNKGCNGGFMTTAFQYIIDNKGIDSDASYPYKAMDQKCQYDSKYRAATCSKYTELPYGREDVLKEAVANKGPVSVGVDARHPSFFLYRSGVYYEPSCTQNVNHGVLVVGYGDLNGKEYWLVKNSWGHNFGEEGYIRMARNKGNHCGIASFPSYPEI
Chain of Procathepsin L (P07711 whole entry): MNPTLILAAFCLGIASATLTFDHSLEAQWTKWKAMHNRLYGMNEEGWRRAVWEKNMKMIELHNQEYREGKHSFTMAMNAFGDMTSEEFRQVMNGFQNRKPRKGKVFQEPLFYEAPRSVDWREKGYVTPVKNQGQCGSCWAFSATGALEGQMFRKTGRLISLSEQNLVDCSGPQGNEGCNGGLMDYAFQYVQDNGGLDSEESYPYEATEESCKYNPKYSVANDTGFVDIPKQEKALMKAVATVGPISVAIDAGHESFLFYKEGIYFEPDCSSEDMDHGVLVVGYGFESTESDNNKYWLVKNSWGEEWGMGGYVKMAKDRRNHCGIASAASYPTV

| SMILES | Ki (Cathepsin K [1]) | clearance [2] | half-life [3] | bioavailability [5] | Ki (Cathepsin B) | Ki (Cathepsin S) | also measured |
| --- | --- | --- | --- | --- | --- | --- | --- |
| CC(C)C[C@H](NC(=O)c1cc2cc(OCCN3CCOCC3)ccc2o1)C(=O)N[C@@H]1CCCN(C(=O)Cc2cccc(-c3ccccn3)c2)CC1=O | 4.7 nM | – | – | – | – | – | – |
| CC(C)C[C@H](NC(=O)c1cc2ccccc2o1)C(=O)N[C@@H](C)C(=O)CN(C)S(=O)(=O)c1ccccn1 | 670 nM | 44.6 mL/min/kg | 21.5 min | 2.5% | – | – | Vd [4]: 1.15 L/kg |
| CC(C)C[C@H](NC(=O)OCc1ccccc1)C(=O)N[C@@H]1CCCN(C(=O)[C@H](CC(C)C)NC(=O)OCc2ccccc2)CC1=O | 15 nM | – | – | – | – | 97 nM | Ki (Procathepsin L): 290 nM |
| CC(C)C[C@H](NC(=O)c1cc2ccccc2o1)C(=O)N[C@@H](C)C(=O)CNS(=O)(=O)c1ccccn1 | 7.5 nM | 32.5 mL/min/kg | 33.2 min | 3.2% | 59 nM | 20 nM | Vd [6]: 0.71 L/kg |
| CC(C)C[C@H](NC(=O)OCc1ccccc1)C(=O)NC1CCCN(C(=O)[C@H](CC(C)C)NC(=O)OCc2ccccc2)CC1=O (stereo partly drawn) | 2 nM | – | – | – | – | 26 nM | Ki (Procathepsin L): 47 nM |
| CC(C)C[C@H](NC(=O)OCc1ccccc1)C(=O)N1CC(=O)C(NC(=O)[C@@H](CC(C)C)NC(=O)OCc2ccccc2)C1 (stereo partly drawn) | 2.3 nM | – | – | – | > 1000 nM | – | – |
| CC(C)C[C@H](NC(=O)c1cc2ccccc2o1)C(=O)N[C@@H]1CCCN(S(=O)(=O)c2ccccn2)CC1=O | – | 51.9 mL/min/kg | 33.2 min | 9.7% | – | – | Vd [4]: 1.64 L/kg |
| CC(C)C[C@H](NC(=O)c1cc2ccccc2o1)C(=O)NC1CCCN(S(=O)(=O)c2ccccn2)CC1O (stereo partly drawn) | > 1000 nM | – | – | – | – | – | – |
| CC(C)C[C@H](NC(=O)c1cc2cc(OCCN3CCOCC3)ccc2o1)C(=O)NC1CCCN(C(=O)Cc2cccc(-c3ccccn3)c2)CC1O (stereo partly drawn) | 54 nM | – | – | – | – | – | – |
| CC(C)C[C@H](NC(=O)c1cc2cc(OCCN3CCOCC3)ccc2o1)C(=O)N[C@H]1CCCN(C(=O)Cc2cccc(-c3ccccn3)c2)CC1=O | 0.0048 nM | 39.7 mL/min/kg | 338 min | 2.1% | 100 nM | 14 nM | IC50 (Cathepsin K [8]): 30 nM; Vd [6]: 1.29 L/kg; Ki (Cathepsin K [7]): 4.8 nM; Ki (Procathepsin L): 0.49 nM |

Second part, led by results:

| Ki (Cathepsin K [1]) | clearance [2] | half-life [3] | bioavailability [5] | Ki (Cathepsin B) | Ki (Cathepsin S) | SMILES | also measured |
| --- | --- | --- | --- | --- | --- | --- | --- |
| 2.6 nM | – | – | – | 440 nM | – | CC(C)C[C@H](NC(=O)OCc1ccccc1)C(=O)N1CCC(NC(=O)[C@@H](CC(C)C)NC(=O)OCc2ccccc2)C(=O)C1 (stereo partly drawn) | – |
| – | 49.2 mL/min/kg | 29.8 min | 42.1% | 500 nM | – | CC(C)C[C@H](NC(=O)c1cc2ccccc2o1)C(=O)N[C@H]1CCCN(S(=O)(=O)c2ccccn2)CC1=O | Vd [6]: 1.86 L/kg; Ki (Cathepsin K [7]): 60 nM; Ki (Procathepsin L): 2.2 nM |
| – | – | – | – | – | 890 nM | CC(C)C[C@H](NC(=O)OCc1ccccc1)C(=O)NCC(=O)CNC(=O)[C@H](CC(C)C)NC(=O)OCc1ccccc1 | – |
| 1.6 nM | 33.1 mL/min/kg | 27 min | 3.3% | – | – | CC(C)C[C@H](NC(=O)c1cc2ccccc2o1)C(=O)NCC(=O)CNS(=O)(=O)c1ccccn1 | Vd [4]: 0.65 L/kg |
| 30 nM | – | – | – | – | – | CC(C)C[C@H](NC(=O)OCc1ccccc1)C(=O)N1CCCC(NC(=O)[C@@H](CC(C)C)NC(=O)OCc2ccccc2)C(=O)C1 (stereo partly drawn) | – |

Reference: ChEMBL document CHEMBL1134406, “Azepanone-based inhibitors of human and rat cathepsin K” (J Med Chem, 2001)
